Measurements reported in ChEMBL document CHEMBL1156652, “Antiurolithic effect of lupeol and lupeol linoleate in experimental hyperoxaluria” (J Nat Prod, 2008).
Activity calls are given as the source filed them.

Legend:
[1] = test system: Rattus norvegicus; assay: Reduction of lactate dehydrogenase activity in kidney of ethylene glycol-induced hyperoxaluria Wistar rat model assessed per mg of protein at 50 mg/kg/day, po for 28 days; format: functional
Method in brief: (§1)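 Hyperoxaluria produced with 0.75% ethylene glycol in drinking water for 28 days, with concurrent oral dosing at 50 mg/kg body wt/day. Liver and kidney homogenized 10% in ice-cold 0.01 M Tris-HCl pH 7.4. LDH assayed with glyoxylate as substrate; GAO and XO by published methods. Mean ± SEM, 6 rats/group.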

[2] = test system: Rattus norvegicus; assay: Effect on xanthine oxidase activity in kidney of Wistar rat assessed per mg of protein at 50 mg/kg/day, po for 28 days; format: functional
Method in brief: (§2)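 Normal male Wistar rats, no ethylene glycol, given oral dosing at 50 mg/kg body wt/day for 28 days. Liver and kidney homogenized 10% in ice-cold 0.01 M Tris-HCl pH 7.4. LDH assayed with glyoxylate as substrate; GAO and XO by published methods. Mean ± SEM, 6 rats/group.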

[3] = test system: Rattus norvegicus; assay: Reduction of xanthine oxidase activity in kidney of ethylene glycol-induced hyperoxaluria Wistar rat model assessed per mg of protein at 50 mg/kg/day, po for 28 days; format: functional; method in brief: as §1
[4] = test system: Rattus norvegicus; assay: Effect on ferrous sulfate-induced lipid peroxidation levels in kidney of Wistar rat assessed as malondialdehyde release per mg of protein at 50 mg/kg/day, po for 28 days; format: functional
Method in brief: (§3)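 Normal male Wistar rats (120 ± 20 g), no ethylene glycol, given drug orally at 50 mg/kg body wt/day for 28 days. Kidney homogenized 10% in ice-cold 0.01 M Tris-HCl, pH 7.4. Lipid peroxidation read as malondialdehyde released, with 10 mM ferrous sulfate or 0.2 mM ascorbate as inducer. Mean ± SEM, 6 rats/group.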

[5] = test system: Rattus norvegicus; assay: Nephrotoxicity in Wistar rat at 50 mg/kg/day, po for 28 days; format: toxicity, organism-based; parameters: route oral; settings: in vivo, 672 h
Method in brief: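 Male Wistar rats (120 ± 20 g), six per group, dosed orally once daily for 28 days, alone or alongside 0.75% ethylene glycol in drinking water to induce hyperoxaluria. After decapitation, kidneys were homogenized (10%) in ice-cold 0.01 M Tris-HCl pH 7.4 for ALP and γ-GT assays, or formalin-fixed, H&E-stained and examined by light microscopy. Data reported as mean ± SEM.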

[6] = test system: Rattus norvegicus; assay: Renoprotective effect in ethylene glycol-hyperoxaluria Wistar rat model assessed as increase in renal alkaline phosphatase activity per mg of protein at 50 mg/kg/day, po for 28 days; format: functional
Method in brief: (§4)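 Ethylene glycol given at 0.75% in drinking water for 28 days to male Wistar rats, with concurrent oral dosing at 50 mg/kg body wt/day. Kidney homogenate in 0.01 M Tris-HCl pH 7.4. ALP read as phenol liberated from disodium phenyl phosphate, Folin colour at alkaline pH; γ-GT as p-nitroaniline liberated/min/mg protein. Mean ± SEM, 6 rats/group.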

[7] = test system: Rattus norvegicus; assay: Effect on lactate dehydrogenase activity in liver of Wistar rat assessed per mg of protein at 50 mg/kg/day, po for 28 days; format: functional; method in brief: as §2
[8] = test system: Rattus norvegicus; assay: Increase in catalase activity in kidney of ethylene glycol-induced hyperoxaluria Wistar rat model assessed per mg of protein at 50 mg/kg/day, po for 28 days; format: functional
Method in brief: (§5)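 Ethylene glycol-hyperoxaluric male Wistar rats (0.75% in drinking water, 28 days), co-dosed orally at 50 mg/kg body wt/day. Kidney homogenate, 10% in 0.01 M Tris-HCl pH 7.4. SOD unit defined as 50% inhibition of pyrogallol autoxidation; CAT as µmol H2O2 utilized/min. GSH, vitamins C and E as µg/mg protein. Mean ± SEM, 6 rats/group.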

[9] = test system: Rattus norvegicus; assay: Effect on vitamin C level in kidney of Wistar rat assessed per mg of protein at 50 mg/kg/day, po for 28 days; format: functional
Method in brief: (§6)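 Normal male Wistar rats, no ethylene glycol, dosed orally at 50 mg/kg body wt/day for 28 days. Kidney homogenate, 10% in 0.01 M Tris-HCl pH 7.4. SOD unit defined as 50% inhibition of pyrogallol autoxidation; CAT as µmol H2O2 utilized/min. GSH, vitamins C and E as µg/mg protein. Protein by Lowry. Mean ± SEM, 6 rats/group.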

[10] = test system: Rattus norvegicus; assay: Effect on glycolic acid oxidase activity in liver of Wistar rat assessed per mg of protein at 50 mg/kg/day, po for 28 days; format: functional; method in brief: as §2
[11] = test system: Rattus norvegicus; assay: Effect on glutathione peroxidase activity in kidney of Wistar rat assessed per mg of protein at 50 mg/kg/day, po for 28 days; format: functional; method in brief: as §6
[12] = test system: Rattus norvegicus; assay: Reduction in ascorbate-induced lipid peroxidation levels in kidney of ethylene glycol-induced hyperoxaluria Wistar rat model assessed as malondialdehyde release per mg of protein at 50 mg/kg/day, po for 28 days; format: functional
Method in brief: as §3, with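 “Male” for “Normal male”, “given 0.75%” for “(120 ± 20 g), no”, “glycol in drinking water for 28 days, with” for “glycol, given”, “throughout.” for “for 28 days.”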

[13] = test system: Rattus norvegicus; assay: Effect on renal alkaline phosphatase activity in Wistar rat assessed per mg of protein at 50 mg/kg/day, po for 28 days; format: functional
Method in brief: (§7)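 Normal male Wistar rats, no ethylene glycol, dosed orally at 50 mg/kg body wt/day for 28 days. Kidney homogenate in 0.01 M Tris-HCl pH 7.4. ALP read as phenol liberated from disodium phenyl phosphate, Folin colour at alkaline pH; γ-GT as p-nitroaniline liberated/min/mg protein. Mean ± SEM, 6 rats/group.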

[14] = test system: Rattus norvegicus; assay: Increase in glutathione level in kidney of ethylene glycol-induced hyperoxaluria Wistar rat model assessed per mg of protein at 50 mg/kg/day, po for 28 days; format: functional; method in brief: as §5
[15] = test system: Rattus norvegicus; assay: Reduction of lactate dehydrogenase activity in liver of ethylene glycol-induced hyperoxaluria Wistar rat model assessed per mg of protein at 50 mg/kg/day, po for 28 days; format: functional; method in brief: as §1
[16] = test system: Rattus norvegicus; assay: Effect on superoxide dismutase activity in kidney of Wistar rat assessed per mg of protein at 50 mg/kg/day, po for 28 days; format: functional; method in brief: as §6
[17] = test system: Rattus norvegicus; assay: Reduction of glycolic acid oxidase activity in liver of ethylene glycol-induced hyperoxaluria Wistar rat model assessed per mg of protein at 50 mg/kg/day, po for 28 days; format: functional; method in brief: as §1
[18] = test system: Rattus norvegicus; assay: Effect on catalase activity in kidney of Wistar rat assessed per mg of protein at 50 mg/kg/day, po for 28 days; format: functional; method in brief: as §6
[19] = test system: Rattus norvegicus; assay: Protective effect in kidney of ethylene glycol-induced hyperoxaluria Wistar rat model assessed as normal glomerulus/tubule at 50 mg/kg/day, po for 28 days; format: functional, organism-based
Method in brief: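 Hyperoxaluria induced with 0.75% ethylene glycol in drinking water for 28 days, with concurrent oral dosing at 50 mg/kg body wt/day. Kidney portions fixed in 10% formalin, stained with hematoxylin and eosin, and examined by light microscopy for glomeruli, tubules, crystal deposits and infiltration.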

[20] = test system: Rattus norvegicus; assay: Increase in glutathione peroxidase activity in kidney of ethylene glycol-induced hyperoxaluria Wistar rat model assessed per mg of protein at 50 mg/kg/day, po for 28 days; format: functional; method in brief: as §5
[21] = test system: Rattus norvegicus; assay: Effect on renal gamma glutamyl transferase activity in Wistar rat assessed mg of protein at 50 mg/kg/day, po for 28 days; format: functional; method in brief: as §7
[22] = test system: Rattus norvegicus; assay: Effect on lactate dehydrogenase activity in kidney of Wistar rat assessed per mg of protein at 50 mg/kg/day, po for 28 days; format: functional; method in brief: as §2
[23] = test system: Rattus norvegicus; assay: Reduction in ferrous sulfate-induced lipid peroxidation levels in kidney of ethylene glycol-induced hyperoxaluria Wistar rat model assessed as malondialdehyde release per mg of protein at 50 mg/kg/day, po for 28 days; format: functional
Method in brief: as §3, with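 “Male” for “Normal male”, “given 0.75%” for “(120 ± 20 g), no”, “glycol in drinking water for 28 days, with” for “glycol, given”, “throughout.” for “for 28 days.”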

[24] = test system: Rattus norvegicus; assay: Effect on vitamin E level in kidney of Wistar rat assessed per mg of protein at 50 mg/kg/day, po for 28 days; format: functional; method in brief: as §6
[25] = test system: Rattus norvegicus; assay: Effect on xanthine oxidase activity in liver of Wistar rat assessed per mg of protein at 50 mg/kg/day, po for 28 days; format: functional; method in brief: as §2
[26] = test system: Rattus norvegicus; assay: Reduction of xanthine oxidase activity in liver of ethylene glycol-induced hyperoxaluria Wistar rat model assessed per mg of protein at 50 mg/kg/day, po for 28 days; format: functional; method in brief: as §1
[27] = test system: Rattus norvegicus; assay: Increase in vitamin E level in kidney of ethylene glycol-induced hyperoxaluria Wistar rat model assessed per mg of protein at 50 mg/kg/day, po for 28 days; format: functional; method in brief: as §5
[28] = test system: Rattus norvegicus; assay: Increase in superoxide dismutase activity in kidney of ethylene glycol-induced hyperoxaluria Wistar rat model assessed per mg of protein at 50 mg/kg/day, po for 28 days; format: functional; method in brief: as §5
[29] = test system: Rattus norvegicus; assay: Renoprotective effect in ethylene glycol-hyperoxaluria Wistar rat model assessed as increase in renal gamma glutamyl transferase activity mg of protein at 50 mg/kg/day, po for 28 days; format: functional; method in brief: as §4
[30] = test system: Rattus norvegicus; assay: Effect on ascorbate-induced lipid peroxidation levels in kidney of Wistar rat assessed as malondialdehyde release per mg of protein at 50 mg/kg/day, po for 28 days; format: functional; method in brief: as §3
[31] = test system: Rattus norvegicus; assay: Effect on glutathione level in kidney of Wistar rat assessed per mg of protein at 50 mg/kg/day, po for 28 days; format: functional; method in brief: as §6
[32] = test system: Rattus norvegicus; assay: Increase in vitamin C level in kidney of ethylene glycol-induced hyperoxaluria Wistar rat model assessed per mg of protein at 50 mg/kg/day, po for 28 days; format: functional; method in brief: as §5

SMILES	Activity [1]	Activity [2]	Activity [3]	Activity [4]	Activity [5]	Activity [6]	Activity [7]	Activity [8]	Activity [9]	Activity [10]	Activity [11]	Activity [12]	Activity [13]	Activity [14]	Activity [15]	Activity [16]	Activity [17]	Activity [18]	Activity [19]	Activity [20]	further results
C=C(C)[C@@H]1CC[C@]2(C)CC[C@]3(C)C(CC[C@@H]4[C@@]5(C)CC[C@H](OC(=O)CCCCCCC/C=C/C/C=C/CCCCC)C(C)(C)[C@@H]5CC[C@]43C)[C@@H]12 (some centres undefined) [LUPEOL LINOLEATE]	2.26	0.9	0.97	12.2 nmol	Non-toxic	1.65 µmol/min	2.33	155.3 µmol/min	1.89 µg	2.75 nmol	8.32 µg/min	4.95 nmol	1.68 µmol/min	4.59 µg	2.39	5	3.12 nmol	164.9 µmol/min	Active	8.01 µg/min	Activity [21]: 8.79 nmol/min; Activity [22]: 2.01; Activity [23]: 13.38 nmol; Activity [24]: 1.06 µg; Activity [25]: 1.28; Activity [26]: 1.39; Activity [27]: 0.97 µg; Activity [28]: 4.82; Activity [29]: 8.62 nmol/min; Activity [30]: 4.45 nmol; Activity [31]: 4.76 µg; Activity [32]: 1.74 µg
C=C(C)[C@@H]1CC[C@]2(C)CC[C@]3(C)[C@H](CC[C@@H]4[C@@]5(C)CC[C@H](O)C(C)(C)[C@@H]5CC[C@]43C)[C@@H]12 [LUPEOL]	2.41	0.93	1.09	12.14 nmol	Non-toxic	1.53 µmol/min	2.35	141.6 µmol/min	1.86 µg	2.77 nmol	8.31 µg/min	5.11 nmol	1.72 µmol/min	4.27 µg	2.42	5.04	3.61 nmol	164.2 µmol/min	Active	7.11 µg/min	Activity [21]: 8.73 nmol/min; Activity [22]: 2.05; Activity [23]: 15.11 nmol; Activity [24]: 1.04 µg; Activity [25]: 1.31; Activity [26]: 1.54; Activity [27]: 0.91 µg; Activity [28]: 4.67; Activity [29]: 8.28 nmol/min; Activity [30]: 4.5 nmol; Activity [31]: 4.75 µg; Activity [32]: 1.6 µg
